We go through 40 molecules from ChEMBL document CHEMBL1151756, “Design, synthesis, and biological evaluation of N-carboxyphenylpyrrole derivatives as potent HIV fusion inhibitors targeting gp41” (J Med Chem, 2008).

SMILES strings stand for the structures. Activity calls are given as the source filed them. The calls are words filed in the database; no cut-off is given here. Some results are limits rather than exact numbers.

One data set deals with MT2. In words: Cytotoxicity against human MT2 cells after 4 days by XTT assay. The data set is classed as cell-based. The settings on record: mt2, 96 h. Summed up:
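XTT assay: MT-2 cells (5 × 10⁵/mL) incubated with compound at graded concentrations at 37 °C for 4 days. XTT (1 mg/mL) containing 0.02 μM PMS then added, and A450 read after 4 h. CC50 calculated.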
For orientation: Tetrazolium assays rely on reduction of a dye to a coloured formazan, in cell work by metabolically active cells.

Data set [1] has as its system Human immunodeficiency virus 1. In words: Antiviral activity against HIV1 3B in human MT2 cells assessed as inhibition of p24 antigen level after 4 days by ELISA. The data set is classed as functional, organism-based. Particulars: Human immunodeficiency virus 1, 3B, MT2, 96 h. The procedure, abridged: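 Medium then replaced without compound. Day 4 post-infection, supernatants lysed with 5% Triton X-100; p24 measured by sandwich ELISA with HIVIG capture, anti-p24 mAb, TMB, A450, and a recombinant p24 standard curve. Triplicates; EC50 calculated from percent inhibition.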
A general note: In an ELISA, binding on a coated surface is turned into a signal by an enzyme label.

Data set [2] in a line: Selectivity index, ratio of CC50 for human MT2 cells to EC50 for HIV1 3B. The data set is classed as toxicity, cell-based. Particulars: read-out: Ratio CC50/EC50.
Data set [3] is described as follows: Inhibition of HIV1 3B gp41 six-helix bundle formation after 30 mins by sandwich ELISA.
Data set [4] deals with Human immunodeficiency virus 1. In words: Antiviral activity against HIV1 3B in human MT2 cells assessed as reduction of virus-induced cytopathogenicity. It is filed as functional, organism-based.

`COC(=O)c1ccc(-n2cccc2)cc1O`: the midpoint of cytotoxicity in the data set on MT2, the CC50, lay at 379 µM. The concentration for a half-maximal effect (EC50) (in general, the concentration at which the effect is half-maximal) in data set [1] stood at 35.4 µM. Also, the selectivity ratio in data set [2] stood at 10.7.
With `Nc1nnc(-c2ccc(C(=O)O)cc2)s1`, in the data set with MT2, the 50% cytotoxic concentration (CC50) (usually the concentration giving 50% cytotoxicity) is > 400 µM. The EC50 in data set [1] is > 400 µM. The IC50 (in general, the point on the concentration scale where inhibition reaches its midpoint) in data set [3] is > 1000 µM.
Turning to `O=C(O)c1ccc(N2C(=O)C=CC2=O)cc1`, in the data set with MT2, the CC50 is > 400 µM. Besides, the EC50 in data set [1] worked out at 205 µM. Also, the half-inhibitory concentration (IC50) in data set [3] is > 1000 µM. For the same molecule, in data set [2], the selectivity ratio is > 1.95.
Taken in the same sequence, the figures for `O=C(O)c1ccc(-c2noc(CBr)n2)cc1` were 81.9 µM, 127 µM, > 353 µM and 0.64.
On the same counts, the results for `Cc1ccc(C)n1-c1ccc(C(=O)O)cc1` are 136 µM, 174 µM, 189 µM and 0.78.
`COC(=O)c1ccc(-c2noc(CCl)n2)cc1` had a CC50 in the data set on MT2 of 14.2 µM. Moreover, in data set [1], the concentration for a half-maximal effect (EC50) amounted to 41.4 µM. Besides, in data set [3], the half-maximal inhibitory concentration (IC50) was > 395 µM. Further, the selectivity ratio in data set [2] is 0.34.
On the same counts, the results for `Cc1ccc(C)n1-c1ccc(CC(=O)O)cc1` are 204 µM, 2.1 µM, 225 µM and 97.1.
Taken in the same sequence, the figures for `O=C(O)c1ccc(N2C(=O)CSC2=S)cc1` were 143 µM, 258 µM, > 1000 µM and 0.56.
In the case of `Cc1ccc(C)n1-c1ccc(Cl)cc1C(=O)O`, the EC50 in data set [1] was 8.56 µM. In addition, the half-inhibitory concentration (IC50) in data set [3] is 60.3 µM.
On the same counts, the results for `O=C(O)c1ccc(-n2cccc2)cc1` are 69.2 µM and 129 µM.
Take `O=C(O)Cc1ccc(-n2cccc2)cc1`: the 50% effective concentration (EC50) in data set [1] was 371 µM.
Turning to `Cc1ccc(C)n1-c1ccc(Cl)c(C(=O)O)c1`, half-maximal cytotoxicity in the data set on MT2 (CC50) was put at 211 µM. In data set [1], the half-maximal effective concentration (EC50) worked out at 1.52 µM. The molecule further came in with an IC50 in data set [3] of 78.7 µM. In addition, in data set [2], the selectivity ratio came to 139.
Taken in the same sequence, the figures for `O=C(O)c1cccc(N2C(=O)CSC2=S)c1` were 165 µM, 204 µM, > 1000 µM and 0.81.
On the same counts, the results for `O=C(O)c1ccc(-c2noc(C(F)(F)F)n2)cc1` are 82.2 µM, 3.06 µM, 224 µM and 26.9.
`CCOC(=O)c1ccc(-c2noc(CO)n2)cc1`: in the data set with MT2, half-maximal cytotoxicity (CC50) was put at 385 µM. Moreover, the 50% effective concentration (EC50) in data set [1] turned out to be 373 µM. This molecule also returned a half-maximal inhibitory concentration (IC50) in data set [3] of 178 µM. In addition, the selectivity ratio in data set [2] was 1.03.
`O=C(O)c1cccc(-c2noc(C(F)(F)F)n2)c1`: the CC50 with MT2 was > 400 µM. Also, in data set [1], the concentration giving a half-maximal response (EC50) was > 400 µM. For the same molecule, in data set [3], the half-inhibitory concentration (IC50) was > 1000 µM.
As to `O=C(O)c1ccc(-n2cccc2)cc1O`, the midpoint of cytotoxicity in the data set on MT2, the CC50, lay at 443 µM. The EC50 in data set [1] was 81.7 µM. In addition, the IC50 in data set [3] was determined as 70.8 µM. In addition, in data set [2], the selectivity ratio is 5.42.
Taken in the same sequence, the figures for `O=C(O)c1cc(N2C(=O)CSC2=S)ccc1Cl` were 155 µM, 179 µM, > 1000 µM and 0.87.
With `O=C(O)c1ccc(N2C(=O)C=CC2=O)cc1O`, the CC50 with MT2 is > 400 µM. Also, the EC50 in data set [1] is > 400 µM. Also, the IC50 in data set [3] was > 1000 µM.
As to `O=C(O)c1ccc(-c2noc(CCl)n2)cc1`, half-maximal cytotoxicity with MT2 (CC50) was put at 64 µM. Besides, in data set [1], the concentration for a half-maximal effect (EC50) was found to be 3.91 µM. In data set [3], the half-maximal inhibitory concentration (IC50) was > 420 µM. Further, the selectivity ratio in data set [2] was determined as 16.4.
Take `Cc1ccc(C)n1-c1cccc(-c2nnn[nH]2)c1`: the half-maximal cytotoxic concentration (CC50) with MT2 was found to be 249 µM. Also, in data set [1], the EC50 is 7.7 µM. Further, the IC50 in data set [3] is 25.6 µM. The selectivity ratio in data set [2] worked out at 32.4.
In the case of `COC(=O)c1ccc(-c2noc(CSC#N)n2)cc1`, the CC50 in the data set with MT2 turned out to be 43.7 µM. For the same molecule, the EC50 in data set [1] was determined as 11 µM. Besides, the IC50 in data set [3] was 171 µM. Further, the selectivity ratio in data set [2] came out at 3.99.
`O=C(O)c1cc(N2C(=O)CSC2=S)ccc1O` returned a CC50 in the data set with MT2 of 152 µM. Also, the EC50 in data set [1] is 166 µM. Also, the half-inhibitory concentration (IC50) in data set [3] was > 1000 µM. In addition, the selectivity ratio in data set [2] is 0.92.
`O=C1CSC(=S)N1c1cccc(C(F)(F)F)c1`: the CC50 with MT2 is 85.4 µM. Also, the EC50 in data set [1] amounted to 116 µM. In data set [3], the concentration for half-maximal inhibition (IC50) is > 1000 µM. The selectivity ratio in data set [2] is 0.74.
On the same counts, the results for `Cc1ccc(C)n1-c1ccc(S(N)(=O)=O)cc1` are 117 µM, 99.1 µM, 182 µM and 1.18.
Consider `O=C(O)c1cccc(-n2cccc2)c1`, for which the CC50 in the data set with MT2 was determined as 302 µM. In addition, the EC50 in data set [1] stood at 44.8 µM. In data set [3], this molecule registered a half-inhibitory concentration (IC50) of 211 µM. Further, the selectivity ratio in data set [2] amounted to 6.74.
In turn, `O=C1CSC(=S)N1c1ccc(O)cc1` displayed a CC50 with MT2 of 84.9 µM. In data set [1], the EC50 amounted to 35.7 µM. For the same molecule, the IC50 in data set [3] is > 1000 µM. Besides, the selectivity ratio in data set [2] amounted to 2.38.
As to `Cc1ccc(C)n1-c1cccc(C(=O)O)c1`, the CC50 with MT2 is 88.4 µM. Also, in data set [1], the concentration giving a half-maximal response (EC50) is 11.8 µM. The molecule also showed an IC50 in data set [3] of 42.2 µM. Moreover, in data set [2], the selectivity ratio was found to be 7.49.
Taken in the same sequence, the figures for `COC(=O)c1ccc(-c2noc(CBr)n2)cc1` were 32.7 µM, 88 µM, > 337 µM and 0.37.
For `Cc1ccc(C)n1-c1ccc(O)c(C(=O)O)c1`, the result in data set [4] was Active. This molecule also yielded a CC50 with MT2 of 133 µM. The EC50 in data set [1] was 0.69 µM. This molecule also came in with an IC50 in data set [3] of 37.4 µM.
In the data set with MT2, `O=C(O)c1ccc(-c2noc(CO)n2)cc1` gave a half-maximal cytotoxic concentration (CC50) of 455 µM. For the same molecule, in data set [1], the EC50 was 153 µM. Moreover, in data set [3], the midpoint of inhibition, the IC50, lay at 26.4 µM. The selectivity ratio in data set [2] was found to be 2.98.
In the case of `COC(=O)c1ccc(-n2c(C)ccc2C)cc1O`, the half-maximal cytotoxic concentration (CC50) in the data set with MT2 was found to be 88.9 µM. Moreover, the EC50 in data set [1] was 59.1 µM. For the same molecule, the 50% inhibitory concentration (IC50) in data set [3] is 287 µM. Moreover, the selectivity ratio in data set [2] was determined as 1.5.
In the data set on MT2, `N#CSCc1nc(-c2ccc(C(=O)O)cc2)no1` displayed a cytotoxic concentration (CC50) of 383 µM. For the same molecule, the EC50 in data set [1] is 68 µM. Further, the half-inhibitory concentration (IC50) in data set [3] was 178 µM. The selectivity ratio in data set [2] was 5.64.
As to `O=C(O)c1cc(-n2cccc2)ccc1Cl`, the midpoint of cytotoxicity in the data set on MT2, the CC50, lay at 336 µM. Inhibition in data set [3] was half-maximal at 58.7 µM (IC50).
Regarding `O=C(O)c1cccc(-c2noc(CCl)n2)c1`, the CC50 in the data set on MT2 is 64.9 µM. Besides, the 50% effective concentration (EC50) in data set [1] turned out to be 57.7 µM. The molecule further gave an IC50 in data set [3] of 346 µM. Also, in data set [2], the selectivity ratio came to 1.12.
Regarding `O=C(O)c1ccc(Cn2cccc2)cc1`, the EC50 in data set [1] is 63.9 µM. Also, inhibition in data set [3] was half-maximal at 157 µM (IC50).
Taken in the same sequence, the figures for `O=C(O)c1cc(-n2cccc2)ccc1O` were 9.66 µM and 48.7 µM.
`c1cc(-c2nnn[nH]2)cc(-n2cccc2)c1` registered a CC50 with MT2 of 436 µM. Moreover, the concentration for a half-maximal effect (EC50) in data set [1] was 41 µM. Besides, in data set [3], half-maximal inhibition (IC50) was put at 226 µM. The selectivity ratio in data set [2] was 10.6.
`COC(=O)c1ccc(N2C(=O)C=CC2=O)cc1O` returned a CC50 with MT2 of 66.2 µM. For the same molecule, the EC50 in data set [1] was 39.4 µM. The molecule also returned an IC50 in data set [3] of 101 µM. Also, in data set [2], the selectivity ratio came out at 1.68.
On the same counts, the results for `COc1ccc(N2C(=O)CSC2=S)cc1` are 89.6 µM, 63.4 µM, > 1000 µM and 1.41.
